According to article PMC4465239 (Journal of autoimmunity, 2013):
Like-named read-outs stand apart in the source and are kept apart here. Where no end group is shown, it is not given here. fluorescein = fluorescein label at the C-terminus

B1: IL-2: recombinant mouse IL-2 (protein, UniProt P04351 21-169, looked up)
Interleukin-2: APTSSSTSSSTAEAQQQQQQQQQQQQHLEQLLMDLQELLSRMENYRNLKLPRMLTFKFYLPKQATELKDLQCLEDELGPLRHVLDLTQSKSFQLEDAENFISNIRVTVVKLKGSDNTFECQFDDESATVVDFLRRWIAFCQSIISTSPQ

What was measured:
I-A^g7 = test: Half life of peptide:MHC interaction; type: binding, mouse; conditions: HPSEC, 37°C
Summary of the method: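 I-Ag7 monomer (1 µM) was loaded with 10 µM C-terminally fluoresceinated peptide for 24–72h at 37°C in 100mM citrate phosphate pH 5, 0.2% NP-40, 0.02% azide, 10mM EDTA and protease inhibitors. Free peptide was removed on a BSA-blocked G-50 spin column, and 2mM unlabelled competitor peptide was added. Samples dissociated at 37°C, were resolved by size-exclusion HPLC with fluorescence detection, and t½ = ln2/decay slope.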

BDC-2.5 T cells [1] = test: Proliferation of anergized cells with or without exogenous IL-2; type: cell-based, mouse; conditions: for proliferation on mimotope rechallenge with IL-2: with 3.5ng/well recombinant IL-2, mimotope+IL-2 vs. variant+IL-2 p=0.001; for proliferation on mimotope rechallenge without IL-2: without exogenous IL-2, mimotope vs. variant p=0.05
Summary of the method: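 Anergy was induced as follows: 14 d with 1µM mimotope, then 14 d with 1µM mimotope or 10µM variant plus irradiated APC. Cells were rechallenged with irradiated syngeneic splenocytes and graded mimotope, with or without 3.5ng/well recombinant mouse IL-2, for 48h at 37°C. [3H]thymidine (0.4µCi/well) was added for a further 18h. Stimulation index = stimulated CPM/unstimulated CPM. One-way ANOVA with Bonferroni post test.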

BDC-2.5 T cells [2] = type: cell-based, mouse
Summary of the method: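 BDC-2.5 splenocytes were primed 14 d with 1µM mimotope, Ficoll-purified, then restimulated 14 d with irradiated (3000 rad) syngeneic splenocytes plus 1µM mimotope or 10µM variant. They were then challenged with graded mimotope and irradiated splenocytes at 37°C. After 48h, 0.4µCi/well [3H]thymidine was added and incorporation counted 18h later. Four independent experiments in duplicate; mean ± SEM; Student's t test.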

[3] = molecular target: I-A^g7 monomer (class II MHC of the NOD mouse) (mouse (NOD)); test: SEC

| Molecule | stability of complex with I-A^g7 (I-A^g7) | proliferation on mimotope rechallenge with IL-2 (BDC-2.5 T cells [1]) | proliferation on mimotope rechallenge without IL-2 (BDC-2.5 T cells [1]) | half life of the peptide:MHC complex [3] [h] | also measured |
| --- | --- | --- | --- | --- | --- |
| AHHPIWARMDA [mimotope, reference compound] | extremely stable complex | maintained a normal dose response to agonist stimulation | typical proliferation profile |  | background proliferation with IL-2, no peptide rechallenge (BDC-2.5 T cells [1]; cells not stimulated with peptide, plus 3.5ng/well recombinant IL-2): increased background proliferation |
| AHYPIPADMDV [YPDV] | much less stable complex | did not exhibit proliferation above background | little proliferation above background |  | induction of anergy (BDC-2.5 T cells [2]): sufficient to induce an anergic phenotype; induction of anergy (BDC-2.5 T cells [2]; listed as MHC variant peptide): can induce anergy in BDC-2.5 T cells |
| AHYPIPADMDV-fluorescein [YPDV MHC variant peptide …] |  |  |  | 4 |  |
| B1 |  |  |  |  | rescue of proliferation of anergized T cells by IL-2 (BDC-2.5 T cells [1]; exogenous recombinant IL-2, 3.5ng/well): does not rescue proliferation of anergized T cells |
| AHHPIWARMDA-fluorescein [BDC-2.5 mimotope peptide …] |  |  |  | > 36 |  |
